A short description of data set [1]: Cytotoxicity against human HuH7 cells assessed as reduction in cell viability incubated for 48 hrs by CellTiter Glo Luminescent assay. In kind it is cell-based, Huh-7. The gist of the method:
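HuH7 viability was read by CellTiter-Glo luminescence in parallel with the infection dose–response. CC50 is the concentration reducing viability by 50%.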
On the technique in general: In ATP-based viability assays light output follows the ATP content of the culture.

A short description of data set [2]: Inhibition of Dengue virus full length NS2b-NS3/NS5 interaction incubated for 1 hr by ELISA. The gist of the method: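 Competitive ELISA measuring DENV NS3–NS5 binding across compound concentrations. IC50 reported as average ± SD from one experiment in duplicate.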
On the technique in general: In an ELISA, binding on a coated surface is turned into a signal by an enzyme label.

The subject of data set [3] is dengue virus type 2. The data set is described as follows: Inhibition of Dengue virus NS5 RNA-dependent RNA polymerase assessed as reduction in de novo initiation activity at 30 uM incubated for 1 hr relative to control. The gist of the method:
(§1)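 Purified recombinant full-length DENV2 NS5 polymerase was tested in two formats: primer-independent (de novo initiation) and primer-dependent (elongation). Compound at a single 30 μM; % inhibition reported.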

The nature of data set [4]: Selectivity index, ratio of CC50 for human HuH7 cells to EC50 for Dengue virus 2 EDEN 3295 infected in human HuH7 cells. The class given is toxicity, cell-based. As to conditions: read-out: Ratio CC50/EC50. In short, it runs like this: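 Selectivity index is CC50 (CellTiter-Glo, HuH7) divided by EC50 (plaque assay, DENV2 EDEN 3295, 48 h, HuH7).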
Data set [5] relates to dengue virus type 2. Nature of the data set: Antiviral activity against Dengue virus 2 EDEN 3295 infected in human HuH7 cells assessed as reduction in virus replication incubated for 48 hrs by plaque reduction assay. The class given is functional, organism-based. The following applies: EDEN 3295, Huh-7, 48 h. The gist of the method: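 DENV2 EDEN 3295 in human hepatoma HuH7 cells, treated 48 h. Infectious virus quantified by plaque assay. Dose–response from 0.01 to 100 μM after an initial 10 μM screen. EC50 is the concentration giving 50% inhibition of replication, reported as average ± SD of two independent experiments.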
On the technique in general: In a plaque reduction assay, fewer plaques than in the control indicate reduced infectivity or spread.

Another data set relates to Zika virus. The data set is described as follows: Antiviral activity against Zika virus H/PF/2013 infected in human HuH7 cells assessed as reduction in virus replication incubated for 24 hrs by plaque reduction assay. In kind it is functional, organism-based. The following applies: H/PF/2013, Huh-7, 24 h. The gist of the method: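 ZIKV H/PF/2013 in HuH7 cells, treated 24 h. Titres read by plaque assay. EC50 is the concentration giving 50% inhibition of replication, reported as average ± SD of two independent experiments.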

Data set [6] concerns dengue virus type 2. Nature of the data set: Inhibition of Dengue virus NS5 RNA-dependent RNA polymerase assessed as reduction in elongation activity at 30 uM incubated for 1 hr relative to control. The gist of the method:
as §1

Data set [7] is described as follows: Selectivity index, ratio of CC50 for human HuH7 cells to EC50 for Zika virus H/PF/2013 infected in human HuH7 cells. In kind it is toxicity, cell-based. The following applies: read-out: Ratio CC50/EC50. In short, it runs like this: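 Selectivity index is CC50 (CellTiter-Glo, HuH7) divided by EC50 (plaque assay, ZIKV H/PF/2013, 24 h, HuH7).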
Data set [8] in a line: Inhibition of Dengue virus NS5 RNA-dependent RNA polymerase assessed as reduction in elongation activity incubated for 1 hr. On the set-up: species or system dengue virus type 2. The gist of the method: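 Elongation (primer-dependent) activity of purified recombinant full-length DENV2 NS5 was measured over a concentration series with fluorescence read-out. Compound-only wells corrected for autofluorescence. IC50 is 50% inhibition of elongation, average ± SD from one experiment in duplicate.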

Data set [9] concerns dengue virus type 2. The data set is described as follows: Antiviral activity against Dengue virus 2 EDEN 3295 infected in human HuH7 cells assessed as reduction in viral titer over 10 passages incubated for 72 hrs by resistance development assay. In kind it is functional, organism-based. The following applies: EDEN 3295, Huh-7, 72 h. In short, it runs like this: (§2)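 Virus came from HuH7 serial passage under increasing compound concentrations (72 h each, to P10) and was expanded in C6/36 cells. P10 parental DENV2 or resistant-clone virus was then tested dose-dependently in HuH7 cells with 48 h compound treatment, measuring viral inhibition. Single experiment with duplicates.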

Data set [10] has as its system dengue virus type 2. The data set is described as follows: Antiviral activity against Dengue virus 2 EDEN 3295 clone 4_R infected in human HuH7 cells assessed as reduction in viral titer at 10 uM over 10 passage incubated for 72 hrs by resistance development assay relative to control. In kind it is functional. As to conditions: EDEN 3295, Huh-7, 72 h. The gist of the method:
(§3)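 Resistance selection: DENV2-infected HuH7 cells were passaged under rising compound concentrations, 72 h per passage, up to P10. P10 viruses (parental or resistant clone) were expanded in C6/36 insect cells. Susceptibility was then tested in HuH7 at a single 10 μM dose, read as viral titer reduction versus control. Two independent experiments in duplicate; average ± SD.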

The subject of the next data set is dengue virus type 3. The data set is described as follows: Antiviral activity against Dengue virus 3 infected in human HuH7 cells assessed as reduction in virus replication incubated for 48 hrs by plaque reduction assay. The class given is functional, organism-based. The following applies: Huh-7, 48 h.
Data set [11] has as its system dengue virus type 2. The data set is described as follows: Antiviral activity against Dengue virus 2 EDEN 3295 clone 4_R infected in human HuH7 cells assessed as reduction in viral titer over 10 passages incubated for 72 hrs by resistance development assay. In kind it is functional, organism-based. As to conditions: EDEN 3295, Huh-7, 72 h. In short, it runs like this: as §2

Data set [12] concerns dengue virus type 2. The data set is described as follows: Antiviral activity against Dengue virus 2 EDEN 3295 infected in human HuH7 cells assessed as reduction in viral titer at 10 uM over 10 passage incubated for 72 hrs by resistance development assay relative to control. In kind it is functional. The following applies: EDEN 3295, Huh-7, 72 h. In short, it runs like this: as §3

The subject of a further data set is dengue virus type 1. The data set is described as follows: Antiviral activity against Dengue virus 1 infected in human HuH7 cells assessed as reduction in virus replication incubated for 48 hrs by plaque reduction assay. The class given is functional, organism-based. The following applies: Huh-7, 48 h.
Data set [13] deals with dengue virus type 2. Nature of the data set: Inhibition of Dengue virus 2 NS5 assessed as reduction in NS5-3' UTR RNA at 25 uM incubated for 1 hr followed by 3' UTR RNA addition and measured after 20 mins by REMSA. The gist of the method:
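RNA electrophoretic mobility shift with DENV NS5 at 1.28 μM and RNA at 0.16 μM (RNA/NS5 1:8), compound at 25 μM, 37 °C. Order of addition: compound, then NS5, then RNA. Band shift from complex formation scored on gel.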

For a further data set, the system named is dengue virus type 4. Nature of the data set: Antiviral activity against Dengue virus 4 infected in human HuH7 cells assessed as reduction in virus replication incubated for 48 hrs by plaque reduction assay. As to conditions: Huh-7, 48 h. The class given is functional, organism-based.

Molecules are shown by their SMILES. pEC50, pIC50: −log10 of the molar value. The source made the active and inactive calls. The rule behind the calls is not given here.

Regarding `O=C(N[C@@H](Cc1ccc(O)cc1)C(=O)O)c1cc(-c2ccccc2)c(=O)n2c1sc1ccc(OC3CCCCCC3)cc12`, the CC50 – broadly, the concentration at which the toxic effect on the cells reaches its halfway point – at 48 h in data set [1] came out at 100 µM. Also, the negative logarithm of the IC50 (pIC50) (usually −log10 of the IC50, conventionally taken in molar units) in data set [2] was 4.47; in [8], 5.02. The figures for the inhibition in the data set with dengue virus type 2 [3] and in the data set with dengue virus type 2 [6] were 30.5% and 92.1%, respectively. Moreover, the selectivity ratio in data set [4] was 30; in data set [7] it was above 50. Also, the pEC50 – broadly, −log10 of the EC50, conventionally taken in molar units – in the data set on dengue virus type 2 [5] was 5.43; with Zika virus it was 5.80.
With `O=C(NCc1ccccc1)c1cc(-c2ccccc2)c(=O)n2c1sc1ccc(OC3CCCCC3)cc12`, the inhibition – broadly, the share of the control response that was lost under treatment – in the data set on dengue virus type 2 [6] came out at 31.2%.
Take `O=C(N[C@@H](Cc1ccc(O)cc1)C(=O)O)c1cc(-c2ccccc2)c(=O)n(-c2cccc(OC3CCCCC3)c2)c1`: the inhibition in the data set with dengue virus type 2 [3] was 36.4%; with dengue virus type 2 [6], 72.1%. Besides, the pIC50 in data set [8] was 4.09.
With `O=C(O)CCNC(=O)c1cc(-c2ccccc2)c(=O)n2c1sc1ccc(OC3CCCCC3)cc12`, the CC50 at 48 h in data set [1] is above 100 µM. Also, the pIC50 in [2] was 4.63; in data set [8], 4.42. Moreover, the pEC50 in the data set with dengue virus type 2 [9] was 5.28; in the data set with dengue virus type 2 [5] it was 5.46; in the data set on Zika virus it was 6.00; with dengue virus type 3, 5.11; in the data set with dengue virus type 2 [11] it was 4.94; in the data set on dengue virus type 1, 5.15. The pEC50 in the data set on dengue virus type 4 was 5.16. For the same compound, the inhibition at 10 µM turned out to be 20% with dengue virus type 2 [10] and 80% with dengue virus type 2 [12]. Besides, the selectivity ratio in [4] was above 30; in data set [7] it was above 100. Moreover, the inhibition in the data set with dengue virus type 2 [6] turned out to be 77.6%. Moreover, the inhibition result with dengue virus type 2 [13] was “Active”.
Consider `O=C(NCCO)c1cc(-c2ccccc2)c(=O)n2c1sc1ccc(OC3CCCCC3)cc12`, for which the CC50 at 48 h in data set [1] was 86.3 µM. Besides, the inhibition in the data set with dengue virus type 2 [3] turned out to be 10%; with dengue virus type 2 [6], 63.3%. In addition, the selectivity ratio in [4] and in data set [7] was 43 throughout. The figures for the pEC50 with dengue virus type 2 [5] and in the data set with Zika virus were 5.72 and 5.74, respectively.
With `O=C(NCc1ccc(O)cc1)c1cc(-c2ccccc2)c(=O)n2c1sc1ccc(OC3CCCCC3)cc12`, the CC50 at 48 h in data set [1] is above 100 µM. Besides, the selectivity ratio in data set [4] was above 50; in [7] it was above 100. In addition, the pEC50 in the data set with dengue virus type 2 [5] was 5.74; in the data set with Zika virus, 6.00. The inhibition with dengue virus type 2 [6] turned out to be 44.8%. The inhibition result in the data set on dengue virus type 2 [13] was “inactive”.
On to `O=C(N[C@@H](Cc1ccc(O)cc1)C(=O)O)c1cc(-c2ccccc2)c(=O)n2c1sc1ccc(OC3CCCCC3)cc12`, for which the CC50 at 48 h in [1] was above 100 µM. Also, the figures for the pIC50 in data set [2] and in data set [8] were 4.37 and 5.04, respectively. Besides, the figures for the inhibition in the data set on dengue virus type 2 [3] and in the data set with dengue virus type 2 [6] were 40.7% and 93%, respectively. In addition, the selectivity ratio in data set [4] was above 50; in data set [7], above 100. Besides, the pEC50 was 5.68 in the data set on dengue virus type 2 [5]; 6.40 with Zika virus; 5.55 in the data set with dengue virus type 3; 5.55 in the data set with dengue virus type 1; 5.77 in the data set with dengue virus type 4.
Take `O=c1c(-c2ccccc2)ccc2sc3ccc(OC4CCCCC4)cc3n12`: the inhibition with dengue virus type 2 [6] was 6.3%. Also, the inhibition result with dengue virus type 2 [13] is “inactive”.
`C#C[C@@]1(O)[C@H](O)[C@@H](CO)O[C@H]1n1ccc2c(N)ncnc21`: the CC50 at 48 h in data set [1] was 100 µM. Besides, the selectivity ratio in data set [4] is 100; in data set [7] it was above 100. In addition, the pEC50 in the data set with dengue virus type 2 [5] was 6.00; in the data set on Zika virus, 6.70.
On to `O=C(N[C@@H](CO)C(=O)O)c1cc(-c2ccccc2)c(=O)n2c1sc1ccc(OC3CCCCC3)cc12`, for which the results for the inhibition in the data set on dengue virus type 2 [3] and with dengue virus type 2 [6] were 44.8% and 97.5%, respectively. Also, the pIC50 in data set [8] was 4.70.
For the compound `Cn1cc(C(=O)N[C@@H](Cc2ccc(O)cc2)C(=O)O)cc(-c2ccccc2)c1=O`, the inhibition with dengue virus type 2 [3] is 35.6%; in the data set with dengue virus type 2 [6], 70.2%.
On to `O=C(N[C@@H](Cc1cccc(O)c1)C(=O)O)c1cc(-c2ccccc2)c(=O)n2c1sc1ccc(OC3CCCCC3)cc12`, for which the CC50 at 48 h in data set [1] is above 100 µM. In addition, the pIC50 in data set [2] is 4.74; in [8], 4.84. The inhibition in the data set on dengue virus type 2 [3] turned out to be 12.6%; in the data set with dengue virus type 2 [6], 94.1%. For the same compound, the selectivity ratio in data set [4] is above 30; in [7], above 100. Further, the pEC50 was 5.54 in the data set on dengue virus type 2 [5]; 6.10 in the data set with Zika virus; 5.37 in the data set on dengue virus type 3; 5.49 with dengue virus type 1; 5.23 with dengue virus type 4.
